One series concerns MCF7. The series is described as follows: Antiproliferative activity against human MCF7 cells by MTT assay. Format: functional, cell-based. Summed up:
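MCF-7 cells grown in Eagle's MEM with 10% FBS, 2 mM L-glutamine, penicillin/streptomycin and 1% non-essential amino acids. Seeded at 2.5×10^4 cells/mL, left 24 h at 37°C, then treated 72 h across 1 nM–100 μM from ethanol stocks (vehicle 1% v/v). MTT at 1 mg/mL final for 2 h in darkness, DMSO solubilisation, absorbance read. IC50 is the mean of at least three experiments in triplicate.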
A general note: Tetrazolium dyes change colour on reduction, which living cells bring about.

Series [1] in a line: Cytotoxicity against CD-1 mouse mammary epithelial cells seeded at 50000 cells/ml assessed as viable cells at IC50 after 72 hrs by alamar blue assay. The series is classed as cell-based, Epithelial cell. Particulars: read-out: Activity. Summed up:
(§1)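 Primary mammary epithelial cells came from 14-18 day pregnant CD-1 mice and were seeded at 25,000 or 50,000 cells/mL. After 24 h they were exposed 72 h to 1 nM–100 μM compound from ethanol stocks (vehicle ethanol 1% v/v). Viability was read with alamar blue.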

Series [2] in a line: Cytotoxicity against CD-1 mouse mammary epithelial cells seeded at 25000 cells/ml assessed as viable cells at 10 uM after 72 hrs by alamar blue assay. The note with it: read-out: Activity. The series is classed as cell-based, Epithelial cell. A digest of the protocol: as §1
Another series concerns MDA-MB-231. The series is described as follows: Antiproliferative activity against human MDA-MB-231 cells by MTT assay. Format: functional, cell-based. A digest of the protocol: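 MDA-MB-231 cells in DMEM with 10% FBS, 2 mM L-glutamine and penicillin/streptomycin were seeded at 2.5×10^4 cells/mL and held 24 h at 37°C. They then got ethanol-stock compound over 1 nM–100 μM (vehicle 1% v/v ethanol) for 72 h. MTT at 1 mg/mL final was added for 2 h in the dark, then DMSO for 20 min before absorbance. Untreated = 100% viability. IC50 is the mean ± S.E.M. of ≥3 triplicate experiments.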

For the next series, the species on record is Bos taurus. The series is described as follows: Inhibition of bovine tubulin polymerization assessed as reduction in Vmax at 10 uM by spectrophotometry. Summed up:
(§2)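 Purified bovine tubulin was mixed with GTP and polymerisation started by warming from 4 °C to 37 °C. Absorbance at 340 nm was recorded every 30 s for 60 min at 37 °C, with 1% v/v ethanol as vehicle. Fold change in Vmax was calculated against the ethanol control. Runs were in triplicate.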

A short description of series [3]: Cytotoxicity against CD-1 mouse mammary epithelial cells seeded at 50000 cells/ml assessed as viable cells at 10 uM after 72 hrs by alamar blue assay. The series is classed as cell-based, Epithelial cell. The note with it: read-out: Activity. Summed up:
as §1

Series [4] can be described thus: Inhibition of bovine tubulin polymerization assessed as concentration required for 50% Vmax inhibition by spectrophotometry. Also on record: species or system Bos taurus.
A short description of series [5]: Inhibition of bovine tubulin polymerization by spectrophotometry. Also on record: species or system Bos taurus. A digest of the protocol: as §2
A short description of series [6]: Cytotoxicity against CD-1 mouse mammary epithelial cells seeded at 25000 cells/ml assessed as viable cells at IC50 after 72 hrs by alamar blue assay. The series is classed as cell-based, Epithelial cell. The note with it: read-out: Activity. A digest of the protocol:
as §1
For orientation: Alamar Blue is a resazurin reagent that responds to reducing activity.

Usually IC50 stands for the point on the concentration scale where inhibition reaches its midpoint. On to `COc1ccc([C@@H]2C(c3cc4ccccc4n3C)C(=O)N2c2cc(OC)c(OC)c(OC)c2)cc1` (stereo partly drawn), for which the midpoint of inhibition with MCF7, the IC50, lay at 6600 nM.

Regarding `COc1ccc([C@@H]2[C@@H](c3cccs3)C(=O)N2c2cc(OC)c(OC)c(OC)c2)cc1O`, the viability at 72 h in series [1] is 90.6%; in series [6] it was 90.7%. Further, the IC50 with MCF7 came to 7 nM; in the series on MDA-MB-231, 180 nM; in [4], 1370 nM; in series [5] it was 6250 nM. Besides, the viability at 72 h, 10 µM in [2] was determined as 71.2%; in series [3], 74.8%. In addition, the fold change (FC) in the series listed under Bos taurus was found to be 3.2.

With `COc1ccc([C@@H]2[C@@H](c3ccsc3)C(=O)N2c2cc(OC)c(OC)c(OC)c2)cc1O`, the IC50 came to 10 nM in the series with MCF7 and 49 nM in the series with MDA-MB-231.

`COc1ccc([C@@H]2[C@@H](c3cccs3)C(=O)N2c2cc(OC)c(OC)c(OC)c2)cc1N`: the IC50 with MCF7 came to 42 nM; in the series on MDA-MB-231 it was 110 nM.

Take `COc1ccc([C@@H]2[C@@H](C(O)c3ccoc3)C(=O)N2c2cc(OC)c(OC)c(OC)c2)cc1` (stereo partly drawn): the IC50 in the series with MCF7 was determined as 1100 nM.

With `COc1ccc([C@@H]2[C@@H](C(O)c3cccs3)C(=O)N2c2cc(OC)c(OC)c(OC)c2)cc1` (stereo partly drawn), the concentration for half-maximal inhibition (IC50) in the series with MCF7 is 1200 nM.

Consider `COc1ccc([C@@H]2[C@@H](C(O)c3ccc(C)s3)C(=O)N2c2cc(OC)c(OC)c(OC)c2)cc1` (stereo partly drawn), for which 1260 nM corresponded to half-maximal inhibition with MCF7 (IC50).

On to `COc1ccc([C@@H]2[C@@H](C(=O)c3cccs3)C(=O)N2c2cc(OC)c(OC)c(OC)c2)cc1`, for which the IC50 in the series on MCF7 was found to be 950 nM.

`COc1ccc([C@@H]2[C@@H](C(=O)c3ccsc3)C(=O)N2c2cc(OC)c(OC)c(OC)c2)cc1` registered an IC50 in the series with MCF7 of 470 nM.

`COc1ccc([C@@H]2/C(=C/c3cccs3)C(=O)N2c2cc(OC)c(OC)c(OC)c2)cc1` had an IC50 with MCF7 of 4050 nM.

`COc1ccc(C2/C(=C/c3ccc(C)s3)C(=O)N2c2cc(OC)c(OC)c(OC)c2)cc1` (stereo not drawn): the IC50 in the series with MCF7 was found to be 580 nM.

The compound `COc1ccc([C@@H]2C(C3CCCCC3)C(=O)N2c2cc(OC)c(OC)c(OC)c2)cc1` (mixture of isomers) showed a half-inhibitory concentration (IC50) with MCF7 of 580 nM.

For the compound `COc1ccc([C@H]2N(c3cc(OC)c(OC)c(OC)c3)C(=O)C2(C)c2ccccc2)cc1` (mixture of isomers), the IC50 in the series on MCF7 is 43500 nM.
